For orientation: Ki means the equilibrium dissociation constant of an inhibitor or competing ligand from its target. Read a high Ki as a looser hold on the target. In general, IC50 refers to the midpoint of a concentration-inhibition curve.

Experiment [1] deals with T1, Kappa-type opioid receptor (Homo sapiens, UniProt P41145). Kind of experiment: Inhibition of binding of [3H]diprenorphine to cloned human Opioid receptor kappa 1 expressed in CHO cell membrane;Range is in between (1400-1900). The class given is cell-based. In outline:
(§1)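 Membranes from CHO cells expressing cloned human µ, δ or κ receptors in Tris-HCl pH 7.8 buffer with EGTA, MgCl2 and protease inhibitors. 50-100 µg protein with 0.4 nM (final) [3H]-diprenorphine, 60 min, room temperature. Filtered on PEI/BSA-treated GF/B filters, counted by scintillation. Nonspecific binding with 10 µM naloxone. Four-parameter one-site fit; Ki by Cheng-Prusoff.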

For experiment [2], the target named is T2, Delta-type opioid receptor (Homo sapiens, UniProt P41143). The experiment in a line: Inhibition of binding of [3H]diprenorphine to cloned human Opioid receptor delta 1 expressed in CHO cell membrane;Range is between (1.7-2.3). The class given is cell-based.
T2 sequence (P41143 whole entry): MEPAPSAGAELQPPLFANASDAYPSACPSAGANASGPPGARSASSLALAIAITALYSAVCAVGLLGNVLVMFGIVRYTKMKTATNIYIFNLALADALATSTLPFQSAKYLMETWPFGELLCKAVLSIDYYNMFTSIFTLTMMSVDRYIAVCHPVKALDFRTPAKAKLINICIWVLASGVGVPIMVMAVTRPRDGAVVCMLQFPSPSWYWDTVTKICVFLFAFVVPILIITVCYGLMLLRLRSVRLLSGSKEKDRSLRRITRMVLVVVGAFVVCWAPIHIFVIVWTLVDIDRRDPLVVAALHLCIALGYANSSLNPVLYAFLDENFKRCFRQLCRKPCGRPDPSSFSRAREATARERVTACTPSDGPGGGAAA
The target in experiment [3] is T3, Delta-type opioid receptor (Mus musculus, UniProt P32300). Kind of experiment: Ability to inhibit electrically evoked contractions of isolated muscle preparations of mouse vas deferens (MVD, delta receptor). The experiment is classed as functional. In outline: (§2)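 Electrically evoked contractions of isolated guinea pig ileum (GPI) or mouse vas deferens (MVD) preparations. A log dose-response curve for [Leu5]-enkephalin was run as standard on each ileum and vas preparation. IC50 values were normalised to that standard.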
T3 sequence (P32300 whole entry): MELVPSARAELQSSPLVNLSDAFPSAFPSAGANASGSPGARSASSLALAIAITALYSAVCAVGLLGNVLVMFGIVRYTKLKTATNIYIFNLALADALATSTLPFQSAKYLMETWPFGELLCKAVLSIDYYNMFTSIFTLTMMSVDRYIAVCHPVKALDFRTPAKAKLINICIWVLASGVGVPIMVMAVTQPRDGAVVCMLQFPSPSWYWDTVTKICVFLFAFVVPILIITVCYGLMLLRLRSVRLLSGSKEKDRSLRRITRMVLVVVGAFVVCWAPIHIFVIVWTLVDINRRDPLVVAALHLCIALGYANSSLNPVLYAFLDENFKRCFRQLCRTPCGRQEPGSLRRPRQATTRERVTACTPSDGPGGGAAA

The species entered for experiment [4] is Rattus norvegicus. Kind of experiment: Dosage necessary to produce half maximal effect; Range is in between (0.0010-0.0024). The class given is functional.
In experiment [5] the target is Mu-type opioid receptor (Cavia porcellus, UniProt P97266). Kind of experiment: Ability to inhibit electrically evoked contractions of isolated muscle preparations of guinea pig ileum (GPI, mu receptor). The experiment is classed as functional, tissue-based. In outline: as §2
Chain of Mu-type opioid receptor (Cavia porcellus, UniProt P97266) (P97266 whole entry): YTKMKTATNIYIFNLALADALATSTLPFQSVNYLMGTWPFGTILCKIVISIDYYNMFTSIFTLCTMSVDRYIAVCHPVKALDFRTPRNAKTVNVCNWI
The target of experiment [6] is T4, Mu-type opioid receptor (Homo sapiens, UniProt P35372). Kind of experiment: Inhibition of binding of [3H]diprenorphine to cloned human Opioid receptor mu 1 expressed in CHO cell membrane;Range is in between (1.8-2.2). The class given is cell-based.
T4 sequence (P35372 whole entry): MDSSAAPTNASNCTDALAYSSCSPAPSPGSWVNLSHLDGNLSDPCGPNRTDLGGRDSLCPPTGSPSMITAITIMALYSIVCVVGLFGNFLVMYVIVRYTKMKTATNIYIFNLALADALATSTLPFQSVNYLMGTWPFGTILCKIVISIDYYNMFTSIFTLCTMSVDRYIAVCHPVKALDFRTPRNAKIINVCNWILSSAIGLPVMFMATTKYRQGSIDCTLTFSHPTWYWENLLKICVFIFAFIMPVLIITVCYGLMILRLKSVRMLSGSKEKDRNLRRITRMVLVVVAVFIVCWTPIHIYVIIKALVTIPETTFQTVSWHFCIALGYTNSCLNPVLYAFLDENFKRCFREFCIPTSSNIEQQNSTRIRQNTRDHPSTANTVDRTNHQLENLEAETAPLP
For experiment [7], the target named is T2, Delta-type opioid receptor. The experiment in a line: Inhibition of binding of [3H]diprenorphine to cloned human Opioid receptor delta 1 expressed in CHO cell membrane;Range is between (0.35-2.5). The class given is cell-based. In outline: as §1
In experiment [8] the target is T1, Kappa-type opioid receptor. Kind of experiment: Inhibition of binding of [3H]diprenorphine to cloned human Opioid receptor kappa 1 expressed in CHO cell membrane. The class given is cell-based.
The target of experiment [9] is T4, Mu-type opioid receptor. The experiment in a line: Inhibition of binding of [3H]diprenorphine to cloned human Opioid receptor mu 1 expressed in CHO cell membrane;Range is in between (580-680). The experiment is classed as cell-based. A digest of the protocol: as §1
Experiment [10] is filed under the species Rattus norvegicus. Kind of experiment: Dosage necessary to produce half maximal effect; Range is in between (0.017-0.41). The experiment is classed as functional.
The target of experiment [11] is T3, Delta-type opioid receptor. Kind of experiment: Ability to inhibit electrically evoked contractions of isolated muscle preparations of mouse vas deference (MVD, delta receptor). The experiment is classed as functional. A digest of the protocol: as §2
The species named for experiment [12] is Rattus norvegicus. The experiment in a line: Dosage necessary to produce half maximal effect; Range is in between (98-163). The experiment is classed as functional.
Experiment [13] is filed under the species Rattus norvegicus. Kind of experiment: Dosage necessary to produce half maximal effect; Range is in between (0.04-0.33). The class given is functional.
For experiment [14], the target named is T4, Mu-type opioid receptor. The experiment in a line: Inhibition of binding of [3H]diprenorphine to cloned human Opioid receptor mu 1 expressed in CHO cell membrane;Range is in between (110-150). The class given is cell-based. In outline:
as §1

The target of experiment [15] is T2, Delta-type opioid receptor. The experiment in a line: Inhibition of binding of [3H]diprenorphine to cloned human Opioid receptor delta 1 expressed in CHO cell membrane;Range is between (0.66-0.95). The experiment is classed as cell-based. A digest of the protocol: as §1
In experiment [16] the target is T4, Mu-type opioid receptor. Kind of experiment: Inhibition of binding of [3H]diprenorphine to cloned human Opioid receptor mu 1 expressed in CHO cell membrane;Range is in between (1.3-3.7). The class given is cell-based.
Experiment [17] concerns the target T2, Delta-type opioid receptor. Kind of experiment: Inhibition of binding of [3H]diprenorphine to cloned human Opioid receptor delta 1 expressed in CHO cell membrane;Range is in between (0.62-0.65). The experiment is classed as cell-based.
The species named for experiment [18] is Rattus norvegicus. The experiment in a line: Dosage necessary to produce half maximal effect; Range is in between (0.0010-0.0034). The experiment is classed as functional.
Experiment [19] addresses T1, Kappa-type opioid receptor. Kind of experiment: Inhibition of binding of [3H]diprenorphine to cloned human Opioid receptor kappa 1 expressed in CHO cell membrane; range is in between (4700-8500). The experiment is classed as cell-based. In outline: as §1
For experiment [20], the species on record is Rattus norvegicus. The experiment in a line: Dosage necessary to produce half maximal effect; Range is in between (10-24). The class given is functional.

T1 sequence (P41145 whole entry): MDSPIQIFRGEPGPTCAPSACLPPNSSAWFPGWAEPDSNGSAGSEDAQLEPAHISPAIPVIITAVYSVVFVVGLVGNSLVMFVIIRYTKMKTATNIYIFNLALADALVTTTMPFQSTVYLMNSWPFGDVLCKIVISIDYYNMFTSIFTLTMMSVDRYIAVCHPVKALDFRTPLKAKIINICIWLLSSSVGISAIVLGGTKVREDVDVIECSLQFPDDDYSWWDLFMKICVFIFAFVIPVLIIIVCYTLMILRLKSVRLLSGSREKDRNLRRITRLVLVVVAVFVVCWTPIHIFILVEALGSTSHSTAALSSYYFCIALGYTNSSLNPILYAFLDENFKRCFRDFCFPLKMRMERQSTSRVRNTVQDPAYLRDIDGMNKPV

In the case of `N[C@@H](Cc1ccc(O)cc1)C(=O)N[C@@H]1CSC[C@H](C(=O)O)NC(=O)[C@H](Cc2ccccc2)NC(=O)CNC1=O`, the Ki came out at 1600 nM in experiment [1], 2 nM in experiment [2] and 2 nM on Mu-type opioid receptor [6]. The IC50 in experiment [3] turned out to be 1.58 nM; at Mu-type opioid receptor [5], 0.56 nM. Besides, the ED50 in the experiment filed under Rattus norvegicus [4] was determined as 0.0015 nM.
As to `CC1(C)SC[C@H](C(=O)O)NC(=O)[C@H](Cc2ccccc2)NC(=O)CNC(=O)[C@@H]1NC(=O)[C@@H](N)Cc1ccc(O)cc1`, the Ki in [7] was 0.93 nM; in experiment [8] it was more than 10000 nM; on Mu-type opioid receptor [9], 630 nM. This compound also showed an ED50 in the experiment listed under Rattus norvegicus [10] of 0.26 nM. For the same compound, the IC50 at Mu-type opioid receptor [5] turned out to be 730 nM; in experiment [11], 2.33 nM.
Turning to `CC1(C)SSC(C)(C)[C@@H](NC(=O)[C@@H](N)Cc2ccc(O)cc2)C(=O)NCC(=O)N[C@@H](Cc2ccccc2)C(=O)N[C@H]1C(=O)O`, the ED50 in the experiment filed under Rattus norvegicus [12] is 130 nM.
In the case of `CC1(C)SC[C@@H](C(=O)O)NC(=O)[C@H](Cc2ccccc2)NC(=O)CNC(=O)[C@@H]1NC(=O)[C@@H](N)Cc1ccc(O)cc1`, the ED50 in the experiment filed under Rattus norvegicus [13] was 0.12 nM. For the same compound, the Ki at Mu-type opioid receptor [14] is 130 nM; in experiment [8] it was more than 1000 nM; in experiment [15] it was 0.79 nM. In addition, the results for the IC50 (against Mu-type opioid receptor [5]; in [11]) were 82 nM and 0.26 nM, respectively.
Consider `N[C@@H](Cc1ccc(O)cc1)C(=O)N[C@@H]1CSC[C@@H](C(=O)O)NC(=O)[C@H](Cc2ccccc2)NC(=O)CNC1=O`, for which the IC50 came to 0.35 nM in [3] and 1.06 nM against Mu-type opioid receptor [5]. Further, the Ki on Mu-type opioid receptor [16] was 2.3 nM; in experiment [17], 0.63 nM; in experiment [19], 6400 nM. In the experiment filed under Rattus norvegicus [18], this compound registered an ED50 of 0.0018 nM.
Take `CN1CC[C@]23c4c5ccc(O)c4O[C@H]2[C@@H](O)C=C[C@H]3[C@H]1C5` [MORPHINE]: the ED50 in the experiment listed under Rattus norvegicus [20] is listed as 15 nM.

These data come from ChEMBL document CHEMBL1135552, “Synthesis and biological activities of cyclic lanthionine enkephalin analogues: delta-opioid receptor selective ligands” (J Med Chem, 2002).
